From ChEMBL document CHEMBL1133105, “Antimalarial, antitrypanosomal, and antileishmanial activities and cytotoxicity of bis(9-amino-6-chloro-2-methoxyacridines): influence of the linker” (J Med Chem, 2000)

system: Trypanosoma cruzi; assay: Percentage of activity against Trypanosoma cruzi at 6.25 uM Concentration; assay type: functional; details: not given
In short: (§1)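 Mouse peritoneal macrophages, 30 000/well, infected after 24 h with about 100 000 T. cruzi trypomastigotes per well plus 2-fold drug dilutions (12.5–1.56 µM). Incubated 4 days at 37 °C, 5% CO2. Methanol-fixed, Giemsa-stained and scored microscopically as % reduction of total parasite load (free trypomastigotes plus intracellular amastigotes) versus untreated controls.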

Structure (SMILES) | Reduction of T. cruzi parasite load [%]
COc1ccc2nc3cc(Cl)ccc3c(NCCCN(CCCNc3c4ccc(Cl)cc4nc4ccc(OC)cc34)C(=O)C(CCCCN)NC(=O)OC(C)(C)C)c2c1 (centres undefined) | 90
COc1ccc2nc3cc(Cl)ccc3c(NCCCCCCNc3c4ccc(Cl)cc4nc4ccc(OC)cc34)c2c1 | 40

system: Trypanosoma brucei; assay: Percentage of activity against Trypanosoma brucei at 1.56 uM; assay type: functional; details: not given
In short: (§2)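 Bloodstream-form T. brucei in HMI-9 medium, 10 000 parasites/well, exposed to 12.5, 6.25, 3.13 and 1.56 µM drug for 4 days. Read-out is % inhibition of parasite multiplication. Macrophage toxicity judged on mouse primary peritoneal macrophages.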

Structure (SMILES) | Percent inhibition of parasite multiplication [%]
COc1ccc2nc3cc(Cl)ccc3c(NCCCN(CCCNc3c4ccc(Cl)cc4nc4ccc(OC)cc34)C(=O)C(CCCCN)NC(=O)OC(C)(C)C)c2c1 (centres undefined) | 100
COc1ccc2nc3cc(Cl)ccc3c(NCCCCCCNc3c4ccc(Cl)cc4nc4ccc(OC)cc34)c2c1 | 90

system: Leishmania infantum; assay: Percentage of activity against Leishmania infantum at 1.56 uM; assay type: functional; details: not given
In short: (§3)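 Starch-stimulated mouse peritoneal macrophages, 30 000/well, infected after 24 h with spleen-derived L. infantum amastigotes (10:1) together with 2-fold drug dilutions (12.5–1.56 µM). Incubated 7 days at 37 °C, 5% CO2. Wright-stained slides scored microscopically as % reduction of total parasite load or of infected macrophages. Uninfected treated cultures judged microscopically for macrophage toxicity.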

Structure (SMILES) | Antileishmanial activity (% reduction of parasite load) [%]
COc1ccc2nc3cc(Cl)ccc3c(NCCCN(CCCNc3c4ccc(Cl)cc4nc4ccc(OC)cc34)C(=O)C(CCCCN)NC(=O)OC(C)(C)C)c2c1 (centres undefined) | 0
COc1ccc2nc3cc(Cl)ccc3c(NCCCCCCNc3c4ccc(Cl)cc4nc4ccc(OC)cc34)c2c1 | 0

system: Leishmania infantum; assay: Percentage of activity against Leishmania infantum 6.25 uM; assay type: functional; details: not given; in short: as §3

Structure (SMILES) | Antileishmanial activity (% reduction of parasite load) [%]
COc1ccc2nc3cc(Cl)ccc3c(NCCCN(CCCNc3c4ccc(Cl)cc4nc4ccc(OC)cc34)C(=O)C(CCCCN)NC(=O)OC(C)(C)C)c2c1 (centres undefined) | 0
COc1ccc2nc3cc(Cl)ccc3c(NCCCCCCNc3c4ccc(Cl)cc4nc4ccc(OC)cc34)c2c1 | 0

system: Trypanosoma brucei; assay: Percentage of activity against Trypanosoma brucei at 6.25 uM; assay type: functional; details: not given; in short: as §2

Structure (SMILES) | Inhibition of parasite multiplication [%]
COc1ccc2nc3cc(Cl)ccc3c(NCCCN(CCCNc3c4ccc(Cl)cc4nc4ccc(OC)cc34)C(=O)C(CCCCN)NC(=O)OC(C)(C)C)c2c1 (centres undefined) | 100
COc1ccc2nc3cc(Cl)ccc3c(NCCCCCCNc3c4ccc(Cl)cc4nc4ccc(OC)cc34)c2c1 | 100

system: Plasmodium falciparum; assay: In vitro sensitivity for Plasmodium falciparum FcB1R; assay type: functional, organism-based; details: not given
In short: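 Asynchronous P. falciparum cultures in human erythrocytes (0.5% parasitemia, 1% haematocrit) exposed to serially diluted drug for 24 h at 37 °C. [3H]hypoxanthine (0.5 µCi/well) then added for a further 24 h. Uptake compared with drug-free controls on the same plate. IC50 taken from the concentration–response curve, averaged over independent experiments. DMSO ≤0.1%.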

Structure (SMILES) | IC50 [nM]
COc1ccc2nc3cc(Cl)ccc3c(NCCCN(CCCNc3c4ccc(Cl)cc4nc4ccc(OC)cc34)C(=O)C(CCCCN)NC(=O)OC(C)(C)C)c2c1 (centres undefined) | > 500
COc1ccc2nc3cc(Cl)ccc3c(NCCCCCCNc3c4ccc(Cl)cc4nc4ccc(OC)cc34)c2c1 | 16

system: Leishmania infantum; assay: Percentage of activity against Leishmania infantum at 3.13 uM; assay type: functional; details: not given; in short: as §3

Structure (SMILES) | Percent antileishmanial activity (reduction of parasite load) [%]
COc1ccc2nc3cc(Cl)ccc3c(NCCCN(CCCNc3c4ccc(Cl)cc4nc4ccc(OC)cc34)C(=O)C(CCCCN)NC(=O)OC(C)(C)C)c2c1 (centres undefined) | 0
COc1ccc2nc3cc(Cl)ccc3c(NCCCCCCNc3c4ccc(Cl)cc4nc4ccc(OC)cc34)c2c1 | 0

system: Trypanosoma brucei; assay: Percentage of activity against Trypanosoma brucei at 12.5 uM; assay type: functional; details: not given; in short: as §2

Structure (SMILES) | Inhibition of parasite multiplication [%]
COc1ccc2nc3cc(Cl)ccc3c(NCCCN(CCCNc3c4ccc(Cl)cc4nc4ccc(OC)cc34)C(=O)C(CCCCN)NC(=O)OC(C)(C)C)c2c1 (centres undefined) | 100
COc1ccc2nc3cc(Cl)ccc3c(NCCCCCCNc3c4ccc(Cl)cc4nc4ccc(OC)cc34)c2c1 | 100

system: MRC5; assay: Cytotoxicity on MRC-5 cells at 3.13 uM; assay type: functional; details: Homo sapiens
In short: (§4)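 MRC-5 human diploid embryonic lung cells seeded at 5 000/well, washed after 24 h, then given 2-fold drug dilutions (25, 12.5, 6.25, 3.13 µM) in RPMI + 5% FCS, final DMSO below 0.5%. Incubated 7 days at 37 °C, 5% CO2. MTT colorimetric read-out, scored as % reduction of absorbance at 540 nm versus untreated controls.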

Structure (SMILES) | cytotoxicity at 3.13 µM [%]
COc1ccc2nc3cc(Cl)ccc3c(NCCCN(CCCNc3c4ccc(Cl)cc4nc4ccc(OC)cc34)C(=O)C(CCCCN)NC(=O)OC(C)(C)C)c2c1 (centres undefined) | 0
COc1ccc2nc3cc(Cl)ccc3c(NCCCCCCNc3c4ccc(Cl)cc4nc4ccc(OC)cc34)c2c1 | 20

system: MRC5; assay: Cytotoxicity on MRC-5 cells at 12.5 uM; assay type: functional; details: Homo sapiens; in short: as §4

Structure (SMILES) | cytotoxicity at 12.5 µM [%]
COc1ccc2nc3cc(Cl)ccc3c(NCCCN(CCCNc3c4ccc(Cl)cc4nc4ccc(OC)cc34)C(=O)C(CCCCN)NC(=O)OC(C)(C)C)c2c1 (centres undefined) | 100
COc1ccc2nc3cc(Cl)ccc3c(NCCCCCCNc3c4ccc(Cl)cc4nc4ccc(OC)cc34)c2c1 | 90

system: Trypanosoma brucei; assay: Percentage of activity against Trypanosoma brucei at 3.13 uM; assay type: functional; details: not given; in short: as §2

Structure (SMILES) | Parasite growth inhibition [%]
COc1ccc2nc3cc(Cl)ccc3c(NCCCN(CCCNc3c4ccc(Cl)cc4nc4ccc(OC)cc34)C(=O)C(CCCCN)NC(=O)OC(C)(C)C)c2c1 (centres undefined) | 100
COc1ccc2nc3cc(Cl)ccc3c(NCCCCCCNc3c4ccc(Cl)cc4nc4ccc(OC)cc34)c2c1 | 99

system: Trypanosoma cruzi; assay: Percentage of activity against Trypanosoma cruzi at 3.13 uM; assay type: functional; details: not given; in short: as §1

Structure (SMILES) | Reduction of T. cruzi parasite load [%]
COc1ccc2nc3cc(Cl)ccc3c(NCCCN(CCCNc3c4ccc(Cl)cc4nc4ccc(OC)cc34)C(=O)C(CCCCN)NC(=O)OC(C)(C)C)c2c1 (centres undefined) | 40
COc1ccc2nc3cc(Cl)ccc3c(NCCCCCCNc3c4ccc(Cl)cc4nc4ccc(OC)cc34)c2c1 | 0

system: MRC5; assay: Cytotoxicity on MRC-5 cells at 6.25 uM; assay type: functional; details: Homo sapiens; in short: as §4

Structure (SMILES) | cytotoxicity at 6.25 µM [%]
COc1ccc2nc3cc(Cl)ccc3c(NCCCN(CCCNc3c4ccc(Cl)cc4nc4ccc(OC)cc34)C(=O)C(CCCCN)NC(=O)OC(C)(C)C)c2c1 (centres undefined) | 40
COc1ccc2nc3cc(Cl)ccc3c(NCCCCCCNc3c4ccc(Cl)cc4nc4ccc(OC)cc34)c2c1 | 80

system: Leishmania infantum; assay: In Vitro evaluation for the percentage of activity towards Leishmania infantum at 12.5 uM Concentration; assay type: functional; details: not given; in short: as §3

Structure (SMILES) | Percent inhibition of Leishmania infantum [%]
COc1ccc2nc3cc(Cl)ccc3c(NCCCN(CCCNc3c4ccc(Cl)cc4nc4ccc(OC)cc34)C(=O)C(CCCCN)NC(=O)OC(C)(C)C)c2c1 (centres undefined) | 40
COc1ccc2nc3cc(Cl)ccc3c(NCCCCCCNc3c4ccc(Cl)cc4nc4ccc(OC)cc34)c2c1 | 40

system: MRC5; assay: Cytotoxicity on MRC-5 cells at 25 uM; assay type: functional; details: Homo sapiens; in short: as §4

Structure (SMILES) | cytotoxicity at 25 µM [%]
COc1ccc2nc3cc(Cl)ccc3c(NCCCN(CCCNc3c4ccc(Cl)cc4nc4ccc(OC)cc34)C(=O)C(CCCCN)NC(=O)OC(C)(C)C)c2c1 (centres undefined) | 100
COc1ccc2nc3cc(Cl)ccc3c(NCCCCCCNc3c4ccc(Cl)cc4nc4ccc(OC)cc34)c2c1 | 100

system: Trypanosoma cruzi; assay: Percentage of activity against Trypanosoma cruzi at 12.5 uM; assay type: functional; details: not given; in short: as §1

Structure (SMILES) | T. cruzi parasite load reduction [%]
COc1ccc2nc3cc(Cl)ccc3c(NCCCN(CCCNc3c4ccc(Cl)cc4nc4ccc(OC)cc34)C(=O)C(CCCCN)NC(=O)OC(C)(C)C)c2c1 (centres undefined) | 99
COc1ccc2nc3cc(Cl)ccc3c(NCCCCCCNc3c4ccc(Cl)cc4nc4ccc(OC)cc34)c2c1 | 70

system: Trypanosoma cruzi; assay: Percentage of activity against Trypanosoma cruzi at 1.56 uM; assay type: functional; details: not given; in short: as §1

Structure (SMILES) | Parasite load reduction [%]
COc1ccc2nc3cc(Cl)ccc3c(NCCCN(CCCNc3c4ccc(Cl)cc4nc4ccc(OC)cc34)C(=O)C(CCCCN)NC(=O)OC(C)(C)C)c2c1 (centres undefined) | 0
COc1ccc2nc3cc(Cl)ccc3c(NCCCCCCNc3c4ccc(Cl)cc4nc4ccc(OC)cc34)c2c1 | 0
